Measurements: ChEMBL document CHEMBL1132942, “Quinolones: novel probes in antifilarial chemotheraphy” (2000)

What was measured:
[1] = Tested in vivo for sterilization of female worms; type: functional, Acanthocheilonema viteae; set-up: concentration or dose not given beside the values
Acanthocheilonema viteae [2] = experiment: (§1) Tested in vivo for Acanthocheilonema viteae at 200 mg/kg X 5 days(perorally); type: functional; conditions: route oral
Procedure, shortened: (§2)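 A. viteae transmitted to male M. coucha (6 weeks old) via vector tick Ornithodorus moubata. Test agents given orally at 200 mg/kg daily for five consecutive days. Micro- and macrofilaricidal activity assessed per earlier-described methods.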

Acanthocheilonema viteae [3] = experiment: as §1; type: functional; conditions: route oral; procedure, shortened: as §2; remark: listed apart in the source

Row | SMILES | Reduction [1] [%] | Reduction (Acanthocheilonema viteae [2]) [%] | Reduction (Acanthocheilonema viteae [3]) [%]
1 | CCCCCCCCNC(=O)c1cnc2c(F)cccc2c1O | 25 | 37 | 47
2 | O=C(NC1CCCCC1)c1cnc2ccc(F)cc2c1O | 36 | 50 | 31
3 | CCN(CC)CCCC(C)NC(=O)c1cnc2cc(Cl)c(F)cc2c1O (stereo unspecified) | 0 | 60 | 0
4 | O=C(NC1CCCCC1)c1cnc2ccccc2c1O | – | 90 | 100
5 | O=C(NC1CCCCC1)c1cnc2ccc([N+](=O)[O-])cc2c1O | 0 | 54 | 0
6 | CCCCCCCCNC(=O)c1cnc2c(C)cccc2c1O | 0 | 17 | 0
7 | CCCCCCCCNC(=O)c1cnc2ccccc2c1O | 0 | 25 | 0
8 | CCCCCCCCNC(=O)c1cnc2ccc(Cl)cc2c1O | 0 | 30 | 50
9 | CCN(CC)CCCC(C)NC(=O)c1cnc2ccc([N+](=O)[O-])cc2c1O (stereo unspecified) | 0 | 54 | 0
10 | O=C(NC1CCCCC1)c1cnc2cc([N+](=O)[O-])ccc2c1O | 0 | 24 | 80
11 | CCCCCCCCNC(=O)c1cnc2ccc(F)cc2c1O | 0 | 48 | 0
12 | CCCCCCCCNC(=O)c1cnc2ccc([N+](=O)[O-])cc2c1O | 100 | 40 | 38
13 | Cc1cccc2c(O)c(C(=O)NC3CCCCC3)cnc12 | 0 | 54 | 0
14 | CCN(CC)C(=O)N1CCN(C)CC1.O=C(O)CC(O)(CC(=O)O)C(=O)O [DIETHYLCARBAMAZINE CITRATE] | 0 | 90 | 0
